Molecules are shown by their SMILES. Activity calls are given as the source filed them. The calls are words filed in the database; no cut-off is given here.

Data set [1] concerns the target T1, Tyrosine-protein kinase BTK (Homo sapiens, UniProt Q06187). The experiment in a line: Binding affinity to recombinant unphosphorylated human GST-tagged BTK kinase domain (389 to 659 residues) expressed in insect cells incubated for 1 hr by Lanthascreen assay. In general terms: In TR-FRET formats the signal depends on donor and acceptor labels being close together.

Data set [2] deals with T1, Tyrosine-protein kinase BTK. The experiment in a line: Covalent inhibition of recombinant human GST-tagged BTK (2 to 659 end residues) expressed in baculovirus expression system assessed as Kinact/Ki ratio using NH2-KKKAPFSWYLPEEG as substrate measured every 2 mins for 2 hrs in presence of ATP by microplate reader assay.
Data set [3] shares this target. The experiment in a line: Covalent inhibition of recombinant human GST-tagged BTK (2 to 659 end residues) expressed in baculovirus expression system assessed as inactivation constant using NH2-KKKAPFSWYLPEEG as substrate measured every 2 mins for 2 hrs in presence of ATP by microplate reader assay.
The target is the same in data set [4]. The experiment in a line: Covalent inhibition of recombinant human GST-tagged BTK (2 to 659 end residues) expressed in baculovirus expression system assessed as inhibition constant using NH2-KKKAPFSWYLPEEG as substrate measured every 2 mins for 2 hrs in presence of ATP by microplate reader assay.
Data set [5] shares this target. The experiment in a line: Time dependent inhibition of recombinant human GST-tagged BTK (2 to 659 end residues) expressed in baculovirus expression system using NH2-KKKAPFSWYLPEEG as substrate measured every 2 mins for 2 hrs in presence of ATP by microplate reader assay.
Data set [6] can be described thus: Inhibition of BTK in Wistar rat whole blood assessed as reduction in anti-IgD-induced B220/CD86+ expression incubated for 1 hr followed anti-IgD stimulation and measured after overnight by flow cytometry analysis. In kind it is tissue-based. In outline: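 B-cell activation induced by anti-IgD in rat whole blood, read as B220+CD86+ cells.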
(Flow cytometry measures light scatter and fluorescence of single cells or particles in a stream.)

Data set [7] addresses Tyrosine-protein kinase BTK (Mus musculus, UniProt P35991). The experiment in a line: Inhibition of BTK in C57Bl/6 mouse splenocyte assessed as reduction in anti-IgM-induced CD69 expression incubated for 1 hr followed anti-IgM stimulation and measured after overnight by flow cytometry analysis. The class given is tissue-based. In outline:
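Mouse splenocytes stimulated with anti-IgM. CD69 expression measured as the read-out.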

Data set [8] can be described thus: Half life of the compound at 25 degreeC. The class given is physicochemical.
Data set [9] is described as follows: Half life in human pooled liver microsomes at 1 uM measured up to 60 mins in presence of NADPH by LC-MS/MS analysis. The class given is ADME, Microsome. (Microsomes from liver hold many membrane-bound enzymes, among them those of drug oxidation.)

Sequence of Tyrosine-protein kinase BTK (Mus musculus, UniProt P35991) (P35991 whole entry): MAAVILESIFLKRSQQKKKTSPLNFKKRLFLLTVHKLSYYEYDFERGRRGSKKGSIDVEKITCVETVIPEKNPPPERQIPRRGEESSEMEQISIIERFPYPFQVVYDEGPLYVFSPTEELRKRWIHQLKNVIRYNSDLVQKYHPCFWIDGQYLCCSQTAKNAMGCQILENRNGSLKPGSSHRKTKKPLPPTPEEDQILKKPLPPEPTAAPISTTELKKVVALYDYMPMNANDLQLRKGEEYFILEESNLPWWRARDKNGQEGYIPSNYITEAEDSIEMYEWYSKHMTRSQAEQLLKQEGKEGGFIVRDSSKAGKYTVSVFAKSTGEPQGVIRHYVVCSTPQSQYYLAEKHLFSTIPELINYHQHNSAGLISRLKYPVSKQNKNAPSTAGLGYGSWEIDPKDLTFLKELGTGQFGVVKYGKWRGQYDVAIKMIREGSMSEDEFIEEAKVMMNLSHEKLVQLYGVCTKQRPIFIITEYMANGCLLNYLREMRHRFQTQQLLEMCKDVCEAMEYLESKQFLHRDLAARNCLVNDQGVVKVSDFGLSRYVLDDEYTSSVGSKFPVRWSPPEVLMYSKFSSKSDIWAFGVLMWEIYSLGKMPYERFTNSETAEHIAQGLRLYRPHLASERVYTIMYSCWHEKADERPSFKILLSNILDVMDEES
T1 sequence (Q06187 whole entry, the tested form may be a part): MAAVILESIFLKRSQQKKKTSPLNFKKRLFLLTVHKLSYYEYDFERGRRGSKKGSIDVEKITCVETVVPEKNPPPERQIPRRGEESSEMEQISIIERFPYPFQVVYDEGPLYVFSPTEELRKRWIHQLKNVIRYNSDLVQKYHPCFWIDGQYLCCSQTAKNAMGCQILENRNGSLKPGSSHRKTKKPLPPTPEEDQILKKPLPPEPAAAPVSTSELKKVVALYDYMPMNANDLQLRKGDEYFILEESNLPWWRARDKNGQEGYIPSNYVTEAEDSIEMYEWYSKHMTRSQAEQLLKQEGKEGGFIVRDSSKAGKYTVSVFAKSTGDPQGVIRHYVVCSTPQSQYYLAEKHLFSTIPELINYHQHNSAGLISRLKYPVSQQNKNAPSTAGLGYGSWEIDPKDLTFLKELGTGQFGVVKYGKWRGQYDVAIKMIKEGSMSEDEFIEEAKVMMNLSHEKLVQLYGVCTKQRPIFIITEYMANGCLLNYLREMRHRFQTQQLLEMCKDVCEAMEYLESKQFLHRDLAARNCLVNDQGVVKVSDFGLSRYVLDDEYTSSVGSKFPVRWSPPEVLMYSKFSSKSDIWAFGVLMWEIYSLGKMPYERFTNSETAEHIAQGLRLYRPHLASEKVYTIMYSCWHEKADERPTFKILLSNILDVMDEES

`CCC(=O)N1CCC[C@@H](NC(=O)c2sc3nccc4c3c2NC(=O)N4c2ccc(OC(C)C)cc2)C1`: the half-inhibitory concentration (IC50) (usually the concentration that gives 50% inhibition) in [1] was 6600 nM.

As to `C=CC(=O)N1CCC[C@@H](NC(=O)c2sc3nccc4c3c2NC(=O)N4c2ccc(OC(C)C)cc2)C1`, the IC50 in data set [1] worked out at 120 nM. Moreover, the Ratio in data set [2] came out at 60.7 M⁻¹ s⁻¹. Moreover, the Kinact in data set [3] worked out at 0.000256 s⁻¹. Further, the Ki in data set [4] stood at 4220 nM. The inhibition result in data set [5] was “Active”.

Turning to `C=CC(=O)NCCNC(=O)c1sc2nccc3c2c1NC(=O)N3c1ccc(Oc2ccccc2)cc1C`, the IC50 in [6] (Rattus norvegicus, Blood, 1 h) was determined as 210 nM; in data set [7], 7.6 nM. The Ki in data set [4] is 51.9 nM.

For the molecule `O=C(N[C@@H]1CCCNC1)c1sc2nccc3c2c1NC(=O)N3c1ccc(Oc2ccccc2)cc1F`, in [8], the half-life – broadly, the time in which the quantity being followed falls by half – is 46 h.

On to `C=CC(=O)N1CCC[C@@H](NC(=O)c2sc3nccc4c3c2NC(=O)N4c2ccc(Oc3ccccc3)cc2C(F)(F)F)C1`, for which the Ratio in [2] is 95.7 M⁻¹ s⁻¹. Also, the Kinact in data set [3] was 0.000177 s⁻¹. Further, in data set [4], the Ki was 1850 nM.

For the molecule `C=CC(=O)N1CCC[C@@H](NC(=O)c2sc3nccc4c3c2NC(=O)N4c2ccc(Oc3ccccc3)cc2F)C1`, the IC50 in data set [6] (Rattus norvegicus, Blood, 1 h) amounted to 180 nM; in data set [7], 20 nM. In addition, the Ki in data set [4] amounted to 9.2 nM.

As to `C=CC(=O)N1CCC[C@@H](NC(=O)c2sc3nccc4c3c2NC(=O)N4c2ccc(Oc3ccccc3)cc2Cl)C1`, the IC50 stood at 220 nM in data set [6] (Rattus norvegicus, Blood, 1 h) and 13 nM in [7]. In data set [4], the Ki worked out at 12.3 nM.

With `C=CC(=O)N1CCC[C@@H](NC(=O)c2sc3nccc4c3c2NC(=O)N4c2ccc(Oc3ccccc3)cc2C)C1` (stereo in doubt; 17), the IC50 in data set [6] amounted to 140 nM; in [7], 19 nM. The half-life at 1 µM in data set [9] is under 4 min. For the same molecule, in [4], the Ki came out at 4.81 nM.

Consider `C=CC(=O)N1CC(NC(=O)c2sc3nccc4c3c2NC(=O)N4c2ccc(Oc3ccccc3)cc2C)C1`, for which the IC50 in [6] (Rattus norvegicus, Blood, 1 h) stood at 1740 nM; in data set [7], 130 nM. In addition, the Ki in data set [4] amounted to 141 nM.

As to `CC(C)Oc1ccc(N2C(=O)Nc3c(C(=O)N[C@@H]4CCCNC4)sc4nccc2c34)cc1`, the IC50 in [1] stood at 3500 nM.

With `C=CC(=O)N1CC[C@H](NC(=O)c2sc3nccc4c3c2NC(=O)N4c2ccc(Oc3ccccc3)cc2C)C1`, the IC50 amounted to 640 nM in data set [6] (Rattus norvegicus, Blood, 1 h) and 30 nM in [7]. Further, in [4], the Ki was found to be 217 nM.

Regarding `C=CC(=O)N1CCC[C@@H](NC(=O)c2sc3nccc4c3c2NC(=O)N4c2ccccc2C)C1`, the Ratio in data set [2] was determined as 363 M⁻¹ s⁻¹. The Kinact in [3] is 0.000573 s⁻¹. The Ki in data set [4] came to 1580 nM.

Consider `C=CC(=O)N1CCC[C@@H](NC(=O)c2sc3nccc4c3c2NC(=O)N4c2ccccc2)C1`, for which the Ratio in [2] was 126 M⁻¹ s⁻¹. Further, the Kinact in [3] is 0.000807 s⁻¹. In [4], the Ki was found to be 6420 nM.

For `C=CC(=O)N[C@H]1CCC[C@H]1NC(=O)c1sc2nccc3c2c1NC(=O)N3c1ccc(Oc2ccccc2)cc1C`, the IC50 in [6] (Rattus norvegicus, Blood, 1 h) amounted to 100 nM; in [7], 80 nM. Further, the Ratio in data set [2] was 17400 M⁻¹ s⁻¹. For the same molecule, the Kinact in [3] was determined as 0.000257 s⁻¹. In addition, in data set [4], the Ki was determined as 14.8 nM.

With `C=CC(=O)N1CCC[C@@H](NC(=O)c2sc3nccc4c3c2NC(=O)N4c2ccc(OC(C)C)cc2C)C1`, the IC50 in [6] (Rattus norvegicus, Blood, 1 h) worked out at 460 nM; in data set [7], 42 nM. The Ki in data set [4] was 337 nM.

Take `C=CC(=O)N1CCC[C@@H](NC(=O)c2sc3nccc4c3c2NC(=O)N4c2ccc(Oc3ccccc3)cc2C)C1` (stereo in doubt; 16): the concentration for half-maximal inhibition (IC50) stood at 2450 nM in data set [6] and 400 nM in data set [7]. Moreover, in data set [4], the Ki was 150 nM.

Regarding `C=CC(=O)N1CCC[C@@H](NC(=O)c2sc3nccc4c3c2NC(=O)N4c2cc(OC(C)C)ccc2C)C1`, the Ratio in data set [2] was 67.5 M⁻¹ s⁻¹. For the same molecule, the Kinact in [3] is 0.000222 s⁻¹. Besides, the Ki in data set [4] amounted to 3290 nM.

As to `C=CC(=O)C[C@@H]1CC[C@@H](NC(=O)c2sc3nccc4c3c2NC(=O)N4c2ccc(Oc3ccccc3)cc2C)C1`, the IC50 in [6] (Rattus norvegicus, Blood, 1 h) was 130 nM; in [7] it was 7.9 nM. Also, the Ki in data set [4] is 11.7 nM.

(Values after ChEMBL document CHEMBL4814076, “Discovery of a Potent and Selective Covalent Inhibitor of Bruton's Tyrosine Kinase with Oral Anti-Inflammatory Activity” (ACS Med Chem Lett, 2021).)
